# Results published in ChEMBL document CHEMBL1126107, “Structure-activity relationships of imidazo[4,5-f]quinoline partial structures and analogs. Discovery of pyrazolo[3,4-f]quinoline derivatives as potent immunostimulants” (1992).
# Experiments:
# [1] = test system: Escherichia coli; experiment: Minimum subcutaneous effective dose required to protect mice from systemic Escherichia coli; assay type: functional; details: sc, read-out: MED
# How it was run: (§1)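 Female NSA (CF-1) mice, 11–16 g, dosed sc with compound in pyrogen-free saline or water 24 h before ip injection of 0.5 mL E. coli N63 (~4×10^7 CFU/mL, from log-phase L broth culture). Subtherapeutic gentamicin given sc at 0.5, 4 and 24 h postinfection. Ten mice per group. Survival versus infected untreated controls. Minimum effective dose is the sc dose giving significant protection (p < 0.05). The 100%-protection dose is also reported.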
# [2] = test system: Escherichia coli; experiment: Effective dose at which 100% protection occurs in mice infected with Escherichia coli; assay type: functional; how it was run: as §1
# [3] = test system: Escherichia coli; experiment: Compound was evaluated for efficacy in murine systemic Escherichia coli infection with subtherapeutic gentamycin treatment; assay type: functional; details: read-out: PD50
# How it was run: (§2)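 Female NSA (CF-1) mice (11–16 g) were given test compound in pyrogen-free saline or water, or as a homogenized saline suspension, 24 h before ip challenge with 0.5 mL E. coli N63 (serotype O18) at about 4×10^7 CFU/mL. Gentamicin 0.5 mg/kg was given sc at 0.5, 4 and 24 h postinfection. Endpoint was survival, with 10 mice per group. PD50 was derived by probit analysis of pooled experiments.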
# [4] = test system: Escherichia coli; experiment: In vitro antibacterial activity on sensitivity of Escherichia coli N63 to gentamicin at a concentration of 6.25 ug/mL
# [5] = test system: Escherichia coli; experiment: In vitro antibacterial activity on sensitivity of Escherichia coli N63 to gentamicin at a concentration of 0 ug/mL; assay type: functional
# How it was run: (§3)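 Checkerboard broth microdilution of E. coli N63, inoculated from overnight BHI agar growth, in Mueller-Hinton broth with serial 2-fold dilutions of aminoquinoline and gentamicin. Overnight at 37 °C. Growth read as turbidity at 600 nm, corrected with uninoculated drug-containing wells for insoluble compound. Gentamicin MIC determined at each fixed aminoquinoline concentration.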
# [6] = test system: Escherichia coli; experiment: Compound was evaluated for efficacy in murine systemic Escherichia coli infection without subtherapeutic gentamycin treatment; assay type: functional; details: read-out: PD50
# How it was run: as §2, with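 “No gentamicin” for “Gentamicin 0.5 mg/kg”, “given.” for “given sc at 0.5, 4 and 24 h postinfection.”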
# [7] = test system: Mus musculus; experiment: Effect of interval between drug treatment and challenge on activity in the mouse protection assay 1 days prior to infection at 1.7 mg/Kg; assay type: functional
# How it was run: (§4)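 Female NSA (CF-1) mice, 11–16 g, given compound sc in pyrogen-free saline or water (suspensions homogenized) at 6, 3, 1 or 0 days before ip challenge with 0.5 mL E. coli N63 (~4×10^7 CFU/mL). Gentamicin sc at 0.5, 4 and 24 h postinfection. Ten mice per group. Percent protection = (dead in control − dead in treated) ÷ dead in control × 100.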
# [8] = test system: Mus musculus; experiment: Effect of interval between drug treatment and challenge on activity in the mouse protection assay 6 days prior to infection at 1.7 mg/Kg; assay type: functional; how it was run: as §4
# [9] = test system: Escherichia coli; experiment: In vitro antibacterial activity on sensitivity of Escherichia coli N63 to gentamicin at a concentration of 50 ug/mL; assay type: functional; how it was run: as §3
# [10] = test system: Escherichia coli; experiment: In vitro antibacterial activity on sensitivity of Escherichia coli N63 to gentamicin at a concentration of 1.56 ug/mL; assay type: functional; how it was run: as §3
# [11] = test system: Mus musculus; experiment: Effect of interval between drug treatment and challenge on activity in the mouse protection assay 0 days prior to infection at 1.7 mg/Kg; assay type: functional; how it was run: as §4
# [12] = test system: Escherichia coli; experiment: In vitro antibacterial activity on sensitivity of Escherichia coli N63 to gentamicin at a concentration of 3.13 ug/mL; assay type: functional; how it was run: as §3
# [13] = test system: Mus musculus; experiment: Effect of interval between drug treatment and challenge on activity in the mouse protection assay 3 days prior to infection at 1.7 mg/Kg; assay type: functional; how it was run: as §4
# [14] = test system: Escherichia coli; experiment: In vitro antibacterial activity on sensitivity of Escherichia coli N63 to gentamicin at a concentration of 12.5 ug/mL; assay type: functional; how it was run: as §3
# [15] = test system: Escherichia coli; experiment: In vitro antibacterial activity on sensitivity of Escherichia coli N63 to gentamicin at a concentration of 25 ug/mL; assay type: functional; how it was run: as §3
# [16] = test system: Mus musculus; experiment: Minimum subcutaneous effective dose required to protect mice from systemic Escherichia coli; ND=No dose response; assay type: functional, organism-based; how it was run: as §1
# [17] = test system: Escherichia coli; experiment: In vitro antibacterial activity on sensitivity of Escherichia coli N63 to gentamicin at a concentration of 100 ug/mL; assay type: functional; how it was run: as §3
SMILES,minimal effective dose [1],ED100 [2],also measured
Cc1cc(Nc2ccc(OCc3ccccc3)cc2)c2ccccc2n1,> 50 mg/kg,,
Cc1cc(NC2CCCCC2)c2c(ccc3[nH]cnc32)n1,6 mg/kg,6 mg/kg,
COc1cccc(Nc2cc(C)nc3ccccc23)c1,> 50 mg/kg,,
Cc1cc(Nc2ccc(OCc3ccccc3)cc2)c2c(ccc3c[nH]nc32)n1,2 mg/kg,6 mg/kg,
N#Cc1ccc(NC(=O)c2cccc3[nH]cnc23)cc1,> 50 mg/kg,,
Cc1cc(Nc2ccc(C#N)cc2)c2c(ccc3[nH]cnc32)n1,2 mg/kg,2 mg/kg,
COc1cccc(NC(=O)c2cccc3[nH]cnc23)c1,> 50 mg/kg,,
COc1cccc(Sc2cc(C)nc3ccc4[nH]cnc4c23)c1,> 50 mg/kg,,
COc1cccc(N(C)c2cc(C)nc3ccc4[nH]cnc4c23)c1,> 50 mg/kg,,
COc1cccc(Nc2cc(C)nc(C)c2C(C)O)c1 (stereo not drawn),> 100 mg/kg,,
COc1cccc(Nc2cc(C)nc3ccc4[nH]ncc4c23)c1,> 50 mg/kg,,
CCCCc1ccc(Nc2cc(C)nc3ccccc23)cc1,> 50 mg/kg,,
CCCCc1ccc(Nc2cc(C)nc3ccc4[nH]cnc4c23)cc1,5 mg/kg,15 mg/kg,
COc1cccc(Nc2cc(C)nc3ccc4c[nH]nc4c23)c1,6 mg/kg,17 mg/kg,ED50 [3]: 4.2 mg/kg; MIC [4]: 0.25 mg/L; MIC [5]: 0.25 mg/L; ED50 [6]: 9.8 mg/kg; Protection ([7]; in the assay text read “25 mg/Kg” for “1.7 mg/Kg”): 100%; Protection [8]: 88%; MIC [9]: 0.25 mg/L; MIC [10]: 0.25 mg/L; Protection [11]: 0%; MIC [12]: 0.25 mg/L; Protection [13]: 100%; MIC [14]: 0.25 mg/L; MIC [15]: 0.25 mg/L
COc1cccc(Nc2cc(C)nc3ccc4[nH]cnc4c23)c1,6 mg/kg,50 mg/kg,
CCCCOc1ccc(Nc2cc(C)nc3ccccc23)cc1,> 50 mg/kg,,
CCCCOc1ccc(Nc2cc(C)nc3ccc4[nH]cnc4c23)cc1,5 mg/kg,15 mg/kg,
O=C(NC1CCCCC1)c1cccc2[nH]cnc12,> 50 mg/kg,,
O=C(Nc1ccc(OCC2CCCCC2)cc1)c1cccc2[nH]cnc12,> 50 mg/kg,,
Cc1cc(Nc2ccc(OCc3ccccc3)cc2)c2c(ccc3[nH]ncc32)n1,,,MED [16]: No dose response
COc1cccc(Nc2cc(C)nc(C)c2C(C)=O)c1,> 100 mg/kg,,
COc1cccc(Nc2cc(C)nc(C)c2/C(C)=N/O)c1,> 100 mg/kg,,
Cc1cc(Nc2ccc(OCC3CCCCC3)cc2)c2c(ccc3[nH]cnc32)n1,1 mg/kg,5 mg/kg,ED50 [3]: 0.5 mg/kg; MIC [17]: 0.063 mg/L; MIC [4]: 0.25 mg/L; MIC [5]: 0.5 mg/L; ED50 [6]: 1.5 mg/kg; Protection [7]: 60%; Protection [8]: 0%; MIC [9]: 0.063 mg/L; MIC [10]: 0.25 mg/L; Protection [11]: 0%; MIC [12]: 0.25 mg/L; Protection [13]: 40%; MIC [14]: 0.125 mg/L; MIC [15]: 0.125 mg/L
